Compound activity: PubChem, several laboratories
A1 inh: inhibitors of the anti-apoptotic protein A1, read as caspase activation. MEF A1-2A-BIM cells, Caspase-Glo 3/7 luminescence, 3 h; percent of clofoctol response, vehicle zero. caspase activation, % (test concentration not listed). hit rate 0.066% among 330,000. AID 2462;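 active means over half of replicate activation scores above 10%, or exactly half above 10 with the replicate mean above 10; inconclusive means replicate mean below 10 yet half the replicates above 10; inactive means over half of replicates below 10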
HKDC1 inhibitor: blocks human hexokinase HKDC1 activity; hit rate 0.16% among 340,000; AID 493160; inhibition, % at 20 µM; recombinant HKDC1, G6PDH/diaphorase resazurin coupled fluorescence; Q2TB90;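 active means inhibition above about 35% when tested at 20 µM, limit read from the data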
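Assay system: recombinant HKDC1 hexokinase; detection: coupled resazurin fluorescence, excitation 525 nm, emission 613 nm; benchmarks: DMSO-plus-enzyme-mix negative control, buffer-substituted positive control; compound dosing: single 20 µM dose; schedule: 90 min at room temperature in dark; also added: glucose plus 1 mM ATP as hexokinase substrates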
HDAC3 inh: human HDAC3 inhibition. O15379. recombinant HDAC3, fluorogenic peptide/trypsin coupled, fluorescence. inhibition, % at 8.3 µM. hit rate 0.15% among 320,000. AID 2718; in the data active means inhibition above about 26%, passing the limit was not always enough; inconclusive means no clear call, values can overlap the other calls
ATG4B inhibitor: ATG4B (human) cysteine protease inhibition | inhibition, % at 8.33 µM | hit rate 0.51% among 340,000 | Q9Y4P1 | ATG4B cleavage of LC3-PLA2, NBD-HPC fluorescence, 1 h; in the data active means inhibition above about 40%
LANA-H2B inh: blocks KSHV LANA binding to histone H2A/H2B; hit rate 0.6% among 320,000; AID 2629; Q9QR71; inhibition, % (test concentration not listed); cell-free LANA-H2A/H2B peptide, fluorescence polarization; in the data active means inhibition mostly above about 10%, no sharp cut-off; inactive means mostly below about 6.7%
AI-2 QS modul: modulators of Vibrio harveyi AI-2 quorum sensing system. hit rate 0.4% among 300,000. activity change, % at 7.5 µM. Vibrio harveyi JMH597 AI-2 luminescence/OD600 ratio, 9 h; hits give low values; strain lacks LuxN and CqsS sensors; 0 = neutral-control median. AID 2094; in the data active means activity change below about -75%, passing the limit was not always enough; inconclusive means no clear call, values can overlap the other calls;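 further: luminescence divided by OD600 gain over 9 h not by final OD600 alone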
Numbers stand for hits; n = inactive; u = inconclusive; x = no result given; + = active, no number; ! = not confirmed by another sample. Only some compounds are listed: those with a hit (about 1.8% of all), similar ones and a draw of the others.

SMILES	A1 inh	HKDC1 inhibitor	HDAC3 inh	ATG4B inhibitor	LANA-H2B inh	AI-2 QS modul
O=C1C(Cl)=C(NCCN2CCOCC2)C(=O)c2ccccc21	n	n	n	n	n	n
Cc1ccc(C(C)C)c(OCc2nc(-c3nonc3N)no2)c1	n	n	n	n	n	-85.1
CCOC(=O)C1=C(O)c2ccccc2C(=O)/C1=C\c1ccc(C)cc1	n	67	n	n	n	x
Cc1ccc(S(=O)(=O)/N=C2/C=C(Sc3ncn[nH]3)C(=O)c3ccccc32)c(C)c1	n	x	38	x	n	x
CN1OC[C@@H]2CN(Cc3cc(Cl)cc(Cl)c3)[C@H](c3cccc(Br)c3)C[C@@H]21	x	n	x	n	x	x
Cc1ccc(C(=O)OCC(=O)Nc2ccc3c(c2)OCCO3)cc1C	x	n	x	n	x	x
CCOC(=O)c1c(-n2cnnn2)sc2c1CCCC2	n	n	n	n	n	n
Cc1ccc(S(=O)(=O)N(C)CC(=O)NNC(=O)CCC(=O)c2ccc(F)cc2)cc1	n	n	n	n	n	x
COc1ccccc1C(=O)NNC(=O)c1cccc(Cl)c1	n	n	n	n	n	n
O=C(N/N=C/c1cccs1)C(=O)N1CCCC1	n	n	n	n	15	n
COc1cc(C(=O)NNC(=O)CCOc2ccccc2)cc(OC)c1OC	n	n	n	n	17	x
CC(N=C(NC#N)Nc1ccncc1)C(C)(C)C (stereo not given)	n	n	n	n	48.0!	n
COC1=CC(=O)OC(c2ccco2)C1 (stereo not given)	x	n	x	n	x	x
CCOC(=O)c1ccc(OC(=O)CCCCCN=C(N)N)cc1	n	n	92.8	n	n	n
CC(=O)Nc1cccc(C2=CC(c3ccco3)n3ncnc3N2)c1 (stereo not given)	n	x	n	x	30	n
Cc1n[nH]c(=O)nc1N/N=C/c1ccco1	n	n	n	n	n	n
CCN1CCN(c2nc(-c3ccccc3)nc3ccccc23)CC1	n	n	n	n	n	n
COc1ccc2nc(N3CCCC(C(=O)NCCCN4C(C)CCCC4C)C3)sc2c1 (stereo not given)	n	n	n	n	n	n
COC(=O)c1c(NC(=O)c2ccc([N+](=O)[O-])o2)sc2c1CCN(C(C)C)C2	n	n	n	n	n	-90
Cc1nc(SCc2nc3c([N+](=O)[O-])cccc3[nH]2)c2oc3ccccc3c2n1	17	n	n	n	n	x
Clc1ccc(C2=CC(c3ccco3)n3ncnc3N2)cc1 (stereo not given)	n	n	n	n	n	n
O=C1CCCCC1CCc1ccncc1 (stereo not given)	x	n	x	n	x	x
Cc1[nH]c2ccccc2c1C(C#N)(C#N)C1C(=O)c2ccccc2C1=O	n	57	n	n	n	n
COc1ccc(OC)c(/C=C2\N=C(c3ccccc3)OC2=O)c1	n	n	n	n	42	n
COc1ccc(OCCN2CCN(C(=O)c3ccc(OC)cc3)CC2)cc1	n	n	n	n	14	n
SMILES	A1 inh	HKDC1 inhibitor	HDAC3 inh	ATG4B inhibitor	LANA-H2B inh	AI-2 QS modul
Cc1ccc(NC(=S)N2CCCC(CO)C2)c(C)c1 (stereo not given)	n	n	n	n	30	n
NCCC(=O)NCCc1cnc[nH]1	n	n	n	n	n	x
Cc1cc(C)c(NC(=O)CN(C)C(=O)CCC(=O)c2ccc(C)s2)c(C)c1	x	n	x	n	x	x
COc1ccc2[nH]c3c(=O)n(CCCCC(=O)NCCN4CCCC4)c(=S)[nH]c3c2c1	n	n	30	n	n	n
CC(C)(C)S(=O)N1Cc2ccc(CO)cc2[C@@H]1CCO (stereo not given in full)	x	n	x	n	x	x
[O-][n+]1cccc(C(O)c2ccccc2)c1 (stereo not given)	n	n	n	n	n	n
Nc1nc(Cl)nc2c1ncn2C1CC(O)C(CO)O1 (stereo not given)	n	n	n	n	n	-91
CC(NC(=O)c1cc(COc2c(F)cccc2F)on1)c1cnn(-c2ccccc2)c1 (stereo not given)	n	n	n	n	47	n
Cc1nonc1C(=O)N/N=C/c1ccncc1	n	n	n	n	n	n
